The source made the active and inactive calls. The calls are words filed in the database; no cut-off is given here.
Legend:
MM1.S [1] = experiment: Antiproliferative activity against human MM1.S cells assessed as inhibition of cell growth rate measured after 72 hrs by CellTiter-Glo luminescent assay; assay type: functional
[2] = Antiproliferative activity against human HAP1 cells assessed as inhibition of cell growth incubated for 3 days by CellTiter-Glo luminescent assay; assay type: functional, cell-based; conditions: HAP1, 72 h
HAP1 = experiment: Antiproliferative activity against human HAP1 cells assessed as inhibition of cell growth incubated for 3 days in presence of VX745 by CellTiter-Glo luminescent assay; assay type: functional, cell-based; conditions: time 3.0 day
[3] = molecular target: T1, Mitogen-activated protein kinase 8 (Homo sapiens, UniProt P45983); experiment: Inhibition of His-tagged human recombinant JNK1 expressed in insect cells incubated for 1 hr in presence of ATP by Z'-Lyte assay; set-up: species or system Insect cell
[4] = molecular target: T2, Mitogen-activated protein kinase 9 (Homo sapiens, UniProt P45984); experiment: Inhibition of His-tagged human recombinant JNK2 expressed in baculovirus expression system incubated for 1 hr in presence of ATP by Z'-Lyte assay
Target sequence in this assay (P45984 whole entry): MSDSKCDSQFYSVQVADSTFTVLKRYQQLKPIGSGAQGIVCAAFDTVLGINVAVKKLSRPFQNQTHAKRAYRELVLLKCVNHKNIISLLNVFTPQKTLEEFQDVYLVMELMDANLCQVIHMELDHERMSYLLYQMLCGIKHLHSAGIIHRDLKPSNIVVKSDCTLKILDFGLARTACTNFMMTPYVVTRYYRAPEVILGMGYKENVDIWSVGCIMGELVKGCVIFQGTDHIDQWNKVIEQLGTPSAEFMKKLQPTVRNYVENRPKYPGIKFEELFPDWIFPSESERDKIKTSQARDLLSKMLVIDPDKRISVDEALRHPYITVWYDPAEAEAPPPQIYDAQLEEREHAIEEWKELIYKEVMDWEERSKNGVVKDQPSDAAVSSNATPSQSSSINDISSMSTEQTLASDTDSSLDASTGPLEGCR

Homo sapiens [5] = species on record: Homo sapiens; experiment: Selectivity ratio of IC50 for His-tagged human recombinant JNK1 expressed in insect cells to His-tagged human recombinant JNK2 expressed in baculovirus expression system
Summary of the method: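 Z′-Lyte kinase assays of JNK1 and JNK2 with 100 μM ATP and 1 h compound incubation. Fixed time point IC50 was determined in duplicate. The selectivity ratio is JNK1 IC50 over JNK2 IC50.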

[6] = molecular target: T2, Mitogen-activated protein kinase 9; experiment: Covalent binding affinity to JNK2 (unknown origin) assessed as Cys116 labelling at protein:compound concentration ratio of 1:5 incubated for 1 hr by capillary electrophoresis MS/MS analysis
Summary of the method: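 Purified JNK2 (5 μg) incubated 1 h at room temperature with 5-fold molar excess compound; intact mass by LC/MS, then trypsin digest and capillary electrophoresis-MS/MS database search for modified residue.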
Target sequence in this assay (P45984 whole entry, looked up): as the sequence (P45984 whole entry) above

[7] = molecular target: T2, Mitogen-activated protein kinase 9; experiment: Inhibition of wild type full length human JNK2 (M1 to Q382 residues) expressed in mammalian expression system at 1 uM by KinomeScan analysis
Summary of the method: (§1)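 KINOMEscan (ScanMAX) binding panel of >400 kinases, compound tested at 1 μM; reported as percent inhibition/score.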
Target sequence in this assay (P45984 whole entry, looked up): as the sequence (P45984 whole entry) above

[8] = molecular target: T3, Mitogen-activated protein kinase 14 (Homo sapiens, UniProt Q16539); experiment: Inhibition of wild type full length human p38 alpha (M1 to S360 residues) expressed in bacterial expression system at 1 uM by KinomeScan analysis; summary of the method: as §1
Homo sapiens [9] = species on record: Homo sapiens; experiment: Inhibition of CK1gamma (unknown origin) at 1 uM by KinomeScan analysis
Summary of the method: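 KINOMEscan ScanMAX panel screened at 1 μM compound.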

[10] = molecular target: T4, 1-phosphatidylinositol 3-phosphate 5-kinase (Homo sapiens, UniProt Q9Y2I7); experiment: Inhibition of wild type partial length human PIKFYVE (F1512 to C2098 residues) expressed in mammalian expression system at 1 uM by KinomeScan analysis; summary of the method: as §1
[11] = molecular target: T2, Mitogen-activated protein kinase 9; experiment: Inhibition of JNK2 in human SUM159 cells at 1 uM by KiNativ Profiling analysis; assay type: cell-based; conditions: SUM159PT
Summary of the method: (§2)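 SUM159 cells treated with 1 μM compound, collected, PBS-washed and frozen; lysates probed with ATP/ADP-biotin acyl probe labelling catalytic lysine (KiNativ); protection from labelling measured.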
Target sequence in this assay (P45984 whole entry, looked up): as the sequence (P45984 whole entry) above

[12] = molecular target: T3, Mitogen-activated protein kinase 14; experiment: Inhibition of p38alpha in human SUM159 cells at 1 uM by KiNativ Profiling analysis; assay type: cell-based; conditions: SUM159PT
Summary of the method: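 SUM159 cells treated with 1 μM compound, then washed with PBS and frozen. Lysates were chased with a nonspecific ATP or ADP-biotin probe that labels the conserved catalytic lysine.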

SUM159PT = experiment: Inhibition of CK1gamma in human SUM159 cells at 1 uM by KiNativ Profiling analysis; assay type: cell-based; summary of the method: as §2
[13] = molecular target: T4, 1-phosphatidylinositol 3-phosphate 5-kinase; experiment: Inhibition of PIKFYVE in human SUM159 cells at 1 uM by KiNativ Profiling analysis; assay type: cell-based; conditions: SUM159PT; summary of the method: as §2
[14] = molecular target: T4, 1-phosphatidylinositol 3-phosphate 5-kinase; experiment: Inhibition of PIKFYVE in human MDA-MB-231 cells assessed as vacuole formation at 1 uM measured after 3 days by bright field microscopy; assay type: cell-based; conditions: time 3.0 day
Summary of the method: (§3)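 MDA-MB-231 cells (DMEM, 10% FBS) seeded, next day treated with inhibitor or DMSO; after 3 days imaged by bright-field microscopy at 20× for vacuoles.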

[15] = molecular target: T4, 1-phosphatidylinositol 3-phosphate 5-kinase; experiment: Binding affinity to wild type partial length human PIKFYVE (F1512 to C2098 residues) expressed in mammalian expression system by KdELECT kinase assay
[16] = molecular target: T4, 1-phosphatidylinositol 3-phosphate 5-kinase; experiment: Inhibition of Nano-Luc fused PIKFYVE (unknown origin) expressed in HEK293T cells pretreated for 3 hrs followed by K8-tarcer addition and measured after 1 hr by NanoBRET assay; assay type: cell-based
[17] = molecular target: T1, Mitogen-activated protein kinase 8; experiment: Inhibition of wild type full length human JNK1 expressed in mammalian expression system at 1 uM by KinomeScan analysis; summary of the method: as §1
[18] = molecular target: Mitogen-activated protein kinase 10 (Homo sapiens) (UniProt P53779); experiment: Inhibition of human full length recombinant JNK3 at 1 uM by KinomeScan analysis; summary of the method: as §1
[19] = molecular target: T4, 1-phosphatidylinositol 3-phosphate 5-kinase; experiment: Inhibition of PIKFYVE in human MDA-MB-231 cells assessed as vacuole formation at 4 uM measured after 3 days by bright field microscopy; assay type: cell-based; conditions: time 3.0 day; summary of the method: as §3
[20] = molecular target: Epidermal growth factor receptor (Homo sapiens) (UniProt P00533); experiment: Inhibition of EGFR (unknown origin)
Homo sapiens [21] = species on record: Homo sapiens; experiment: Inhibition of CK1 (unknown origin)
[22] = molecular target: Epithelial discoidin domain-containing receptor 1 (Homo sapiens) (UniProt Q08345); experiment: Inhibition of DDR1 (unknown origin)
[23] = molecular target: CDK7/Cyclin H/MNAT1 (Homo sapiens) (UniProt P51946+P50613+P51948); experiment: Inhibition of CDK7/Cyclin H/MAT1 (unknown origin); assay type: protein-complex assay
[24] = molecular target: T5, Aurora kinase A (Homo sapiens) (UniProt O14965); experiment: Inhibition of Aurora A kinase (unknown origin)
T5 sequence (whole entry): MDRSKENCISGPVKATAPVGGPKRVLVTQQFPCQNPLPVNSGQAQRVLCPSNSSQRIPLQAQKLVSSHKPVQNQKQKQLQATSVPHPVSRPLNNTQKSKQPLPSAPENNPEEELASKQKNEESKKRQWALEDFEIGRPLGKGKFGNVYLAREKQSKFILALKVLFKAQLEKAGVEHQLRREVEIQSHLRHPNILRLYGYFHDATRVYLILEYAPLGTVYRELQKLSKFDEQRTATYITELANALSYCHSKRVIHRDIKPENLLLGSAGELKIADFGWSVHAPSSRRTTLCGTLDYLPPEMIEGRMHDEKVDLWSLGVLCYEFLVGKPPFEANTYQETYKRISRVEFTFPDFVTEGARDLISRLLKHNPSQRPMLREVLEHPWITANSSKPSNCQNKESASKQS

[25] = molecular target: Aurora kinase B (Homo sapiens) (UniProt Q96GD4); experiment: Inhibition of Aurora B kinase (unknown origin)
MM1.S [26] = experiment: Induction of apoptosis in human MM1.S cells assessed as increase in PARP cleavage at 0.5 to 2.5 uM incubated for 24 hrs by immunoblot analysis; assay type: functional, cell-based; conditions: dose 0.5-2.5 µM
MM1.S [27] = experiment: Induction of apoptosis in human MM1.S cells assessed as increase in caspase-3 cleavage at 0.5 to 2.5 uM incubated for 24 hrs by immunoblot analysis; assay type: functional, cell-based; conditions: dose 0.5-2.5 µM
MM1.S [28] = experiment: Induction of apoptosis in human MM1.S cells at 250 nM by AnnexinV/PI staining based flow cytometry; assay type: functional, cell-based
ANBL-6 [29] = experiment: Antiproliferative activity against wild type human ANBL-6 cells assessed as inhibition of cell growth incubated for 72 hrs by CellTiter-Glo luminescent assay; assay type: functional, cell-based
ANBL-6 [30] = experiment: Antiproliferative activity against Bortezomib-resistant human ANBL-6 cells assessed as inhibition of cell growth incubated for 72 hrs by CellTiter-Glo luminescent assay; assay type: functional, cell-based
[31] = molecular target: T2, Mitogen-activated protein kinase 9; experiment: Covalent binding affinity to JNK2 in human MM1.S cells incubated for 6 hrs by biotin-JNK-IN-7 probe based pull-down competition based analysis; assay type: cell-based
Summary of the method: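 MM.1S cells exposed to compound or DMSO 6 h; lysed in HEPES pH 7.4/NP-40 buffer; lysates incubated with 1 μM biotin-JNK-IN-7 overnight at 4 °C then 2 h room temperature; streptavidin pull-down 2–3 h at 4 °C; bound JNK1/JNK2 detected by western blot.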
Target sequence in this assay (P45984 whole entry, looked up): as the sequence (P45984 whole entry) above

[32] = molecular target: T2, Mitogen-activated protein kinase 9; experiment: Binding affinity to wild type N-terminal GST-tagged human recombinant JNK2 (1 to 364 residues) expressed in Escherichia coli in presence of ATP measured every 0.5 mins for 120 mins by fluorescence based analysis
Target sequence in this assay (P45984 whole entry, looked up): as the sequence (P45984 whole entry) above

T1 sequence (P45983 whole entry): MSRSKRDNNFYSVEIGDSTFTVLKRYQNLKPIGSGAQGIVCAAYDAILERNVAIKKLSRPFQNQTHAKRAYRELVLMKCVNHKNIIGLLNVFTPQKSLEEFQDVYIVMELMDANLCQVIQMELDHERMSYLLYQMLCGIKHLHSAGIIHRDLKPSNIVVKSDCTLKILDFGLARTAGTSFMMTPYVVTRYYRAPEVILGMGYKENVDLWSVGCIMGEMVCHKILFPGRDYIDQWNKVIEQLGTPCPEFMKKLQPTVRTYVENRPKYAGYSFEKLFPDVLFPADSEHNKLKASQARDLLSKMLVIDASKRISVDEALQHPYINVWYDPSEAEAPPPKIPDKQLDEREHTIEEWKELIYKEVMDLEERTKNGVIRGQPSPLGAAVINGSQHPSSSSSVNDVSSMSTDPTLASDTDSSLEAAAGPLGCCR
T4 sequence (Q9Y2I7 whole entry, the tested form may be a part): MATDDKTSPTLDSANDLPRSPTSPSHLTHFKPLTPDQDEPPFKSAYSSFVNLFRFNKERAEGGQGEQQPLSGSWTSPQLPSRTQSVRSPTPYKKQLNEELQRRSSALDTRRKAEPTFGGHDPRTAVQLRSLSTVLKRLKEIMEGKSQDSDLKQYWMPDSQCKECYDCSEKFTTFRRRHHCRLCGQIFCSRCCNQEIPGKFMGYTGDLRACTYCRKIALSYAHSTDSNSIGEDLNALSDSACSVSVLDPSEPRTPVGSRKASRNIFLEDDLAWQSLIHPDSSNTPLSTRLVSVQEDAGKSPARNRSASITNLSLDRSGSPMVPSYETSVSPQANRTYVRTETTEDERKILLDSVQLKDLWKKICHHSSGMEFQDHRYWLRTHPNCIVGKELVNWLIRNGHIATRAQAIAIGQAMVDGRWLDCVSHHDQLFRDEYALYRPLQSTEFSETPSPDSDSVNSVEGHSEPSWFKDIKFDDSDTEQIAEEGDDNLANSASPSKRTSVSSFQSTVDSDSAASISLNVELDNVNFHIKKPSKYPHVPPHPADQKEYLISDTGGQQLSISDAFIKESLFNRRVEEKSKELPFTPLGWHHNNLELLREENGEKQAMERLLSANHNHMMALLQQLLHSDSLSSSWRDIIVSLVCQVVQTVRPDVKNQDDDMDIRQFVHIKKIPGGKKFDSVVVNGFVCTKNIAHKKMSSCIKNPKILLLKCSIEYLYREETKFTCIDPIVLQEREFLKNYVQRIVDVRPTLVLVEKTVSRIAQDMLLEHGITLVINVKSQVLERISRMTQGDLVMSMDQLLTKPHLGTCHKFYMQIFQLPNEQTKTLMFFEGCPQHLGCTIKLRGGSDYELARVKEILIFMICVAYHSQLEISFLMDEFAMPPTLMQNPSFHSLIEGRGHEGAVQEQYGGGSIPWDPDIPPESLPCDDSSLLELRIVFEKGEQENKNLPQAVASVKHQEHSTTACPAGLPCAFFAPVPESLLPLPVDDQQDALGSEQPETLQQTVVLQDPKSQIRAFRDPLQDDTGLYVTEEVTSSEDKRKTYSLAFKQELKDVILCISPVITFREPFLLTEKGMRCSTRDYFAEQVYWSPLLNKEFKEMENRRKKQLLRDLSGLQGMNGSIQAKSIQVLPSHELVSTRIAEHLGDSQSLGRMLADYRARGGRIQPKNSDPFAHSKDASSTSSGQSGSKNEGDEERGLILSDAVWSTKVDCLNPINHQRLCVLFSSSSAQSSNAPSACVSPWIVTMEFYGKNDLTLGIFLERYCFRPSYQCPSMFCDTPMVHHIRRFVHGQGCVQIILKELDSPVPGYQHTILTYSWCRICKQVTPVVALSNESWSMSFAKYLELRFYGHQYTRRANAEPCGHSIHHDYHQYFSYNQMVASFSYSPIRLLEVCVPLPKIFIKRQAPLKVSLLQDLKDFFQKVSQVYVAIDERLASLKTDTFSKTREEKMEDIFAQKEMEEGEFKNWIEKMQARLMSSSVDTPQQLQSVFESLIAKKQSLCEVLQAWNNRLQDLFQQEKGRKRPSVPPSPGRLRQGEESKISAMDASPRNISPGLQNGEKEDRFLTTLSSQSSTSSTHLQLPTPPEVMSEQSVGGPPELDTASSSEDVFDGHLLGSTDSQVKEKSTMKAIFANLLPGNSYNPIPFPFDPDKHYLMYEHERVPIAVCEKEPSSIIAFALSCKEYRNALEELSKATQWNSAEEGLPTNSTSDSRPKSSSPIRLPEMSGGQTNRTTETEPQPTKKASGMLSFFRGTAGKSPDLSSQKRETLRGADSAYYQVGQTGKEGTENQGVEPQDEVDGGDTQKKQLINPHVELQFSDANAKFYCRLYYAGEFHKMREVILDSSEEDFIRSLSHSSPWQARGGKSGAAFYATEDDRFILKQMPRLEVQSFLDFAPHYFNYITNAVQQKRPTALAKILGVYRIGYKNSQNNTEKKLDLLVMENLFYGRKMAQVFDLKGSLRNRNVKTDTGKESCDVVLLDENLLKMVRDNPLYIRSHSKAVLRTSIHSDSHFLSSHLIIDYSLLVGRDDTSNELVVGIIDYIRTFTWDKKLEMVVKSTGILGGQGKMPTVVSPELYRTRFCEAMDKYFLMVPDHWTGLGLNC
T3 sequence (Q16539 whole entry, the tested form may be a part): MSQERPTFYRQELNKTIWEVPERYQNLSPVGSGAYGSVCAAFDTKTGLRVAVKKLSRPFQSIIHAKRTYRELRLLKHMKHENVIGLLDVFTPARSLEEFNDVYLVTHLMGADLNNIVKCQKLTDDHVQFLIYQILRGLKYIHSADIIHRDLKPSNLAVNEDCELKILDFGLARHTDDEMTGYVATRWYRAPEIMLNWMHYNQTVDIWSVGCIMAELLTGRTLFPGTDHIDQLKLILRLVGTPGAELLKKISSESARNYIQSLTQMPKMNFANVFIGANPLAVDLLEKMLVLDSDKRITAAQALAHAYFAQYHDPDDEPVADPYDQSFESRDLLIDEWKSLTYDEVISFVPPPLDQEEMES
Sequence of Aurora kinase B (Homo sapiens) (Q96GD4 whole entry): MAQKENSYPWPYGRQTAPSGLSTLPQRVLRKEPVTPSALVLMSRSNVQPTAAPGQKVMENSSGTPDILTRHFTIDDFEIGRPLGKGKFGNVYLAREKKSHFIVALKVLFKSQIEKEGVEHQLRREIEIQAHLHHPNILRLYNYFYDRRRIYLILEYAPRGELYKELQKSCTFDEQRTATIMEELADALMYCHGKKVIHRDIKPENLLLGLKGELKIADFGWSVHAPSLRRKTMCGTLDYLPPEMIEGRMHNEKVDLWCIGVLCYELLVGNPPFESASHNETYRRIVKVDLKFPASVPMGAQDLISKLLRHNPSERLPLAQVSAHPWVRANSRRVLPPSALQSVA
Sequence of Mitogen-activated protein kinase 10 (Homo sapiens) (P53779 whole entry): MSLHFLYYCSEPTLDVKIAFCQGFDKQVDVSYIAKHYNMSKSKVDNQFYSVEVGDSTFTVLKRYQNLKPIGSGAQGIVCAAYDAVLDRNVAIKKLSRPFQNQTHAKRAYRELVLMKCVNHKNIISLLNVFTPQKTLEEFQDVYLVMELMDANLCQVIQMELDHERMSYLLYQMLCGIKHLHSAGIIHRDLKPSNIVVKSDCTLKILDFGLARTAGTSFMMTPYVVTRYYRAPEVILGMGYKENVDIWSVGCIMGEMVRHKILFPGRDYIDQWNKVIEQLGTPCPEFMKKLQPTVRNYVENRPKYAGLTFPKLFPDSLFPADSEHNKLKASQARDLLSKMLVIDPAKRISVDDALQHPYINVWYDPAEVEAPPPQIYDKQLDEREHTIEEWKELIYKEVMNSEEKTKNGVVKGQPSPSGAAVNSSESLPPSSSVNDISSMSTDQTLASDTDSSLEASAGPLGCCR

Compound	IC50 [3] [nM]	IC50 [4] [nM]	Ratio IC50 (Homo sapiens [5])	other results
O[C@H]1CC[C@H](Nc2ncc3nc(Nc4c(F)cc(F)cc4F)n([C@H]4CCOC4)c3n2)CC1 [TANZISERTIB]	–	–	–	Activity (MM1.S [1]): inactive; IC50 [2]: > 30000 nM; Activity (HAP1): inactive
CN(C)C/C=C/C(=O)Nc1ccc(C(=O)N2CC[C@H](Nc3nccc(-c4c(-c5ccccc5)nn5ccccc45)n3)C2)cc1	166	5	33	Activity [6]: 100%; inhibition [7]: Active; inhibition [8]: Active; inhibition (Homo sapiens [9]): Active; inhibition [10]: Active; inhibition [11]: Active; inhibition [12]: Active; inhibition (SUM159PT): Active; inhibition [13]: Active; inhibition [14]: Active; Kd [15]: 270 nM; IC50 [16]: 292 nM; inhibition [17]: Active; inhibition [18]: Active
CN(C)C/C=C/C(=O)Nc1ccc(C(=O)N2CCC[C@H](Nc3nccc(-c4c(-c5ccccc5)nn5ccccc45)n3)C2)cc1	53	5	10	–
CN(C)C/C=C/C(=O)Nc1ccc(C(=O)N2CC[C@@H](Nc3nccc(-c4c(-c5ccccc5)nn5ccccc45)n3)C2)cc1	10	2	5	–
Cc1ccc2c(-c3ccnc(N[C@H]4CCN(C(=O)c5ccc(NC(=O)/C=C/CN(C)C)cc5)C4)n3)c(-c3ccccc3)nn2c1	18	1	18	–
O=c1ncn2nc(Sc3ccc(F)cc3F)ccc2c1-c1c(Cl)cccc1Cl [NEFLAMAPIMOD]	–	–	–	IC50 [2]: 10000 nM
CN(C)C/C=C/C(=O)Nc1ccc(C(=O)N2CCC[C@@H](Nc3nccc(-c4c(-c5ccccc5)nn5ccccc45)n3)C2)cc1	470	17	28	–
CN(C)C/C=C/C(=O)Nc1ccc(C(=O)N2CCCC[C@@H](Nc3nccc(-c4c(-c5ccccc5)nn5ccccc45)n3)C2)cc1	387	17	23	–
CN(C)C/C=C/C(=O)Nc1ccc(C(=O)N2CC[C@H](Nc3nccc(-c4c(-c5ccc(F)cc5)nn5ccccc45)n3)C2)cc1	67	4	17	–
CN(C)C/C=C/C(=O)Nc1ccc(C(=O)N2CCCC[C@H](Nc3nccc(-c4c(-c5ccccc5)nn5ccccc45)n3)C2)cc1	256	28	9	–
CN(C)C/C=C/C(=O)Nc1ccc(C(=O)N2CC[C@H](Nc3ncc(Cl)c(-c4c(-c5ccccc5)nn5ccccc45)n3)C2)cc1	3050	483	6	–
Cc1cccn2nc(-c3ccccc3)c(-c3ccnc(N[C@H]4CCN(C(=O)c5ccc(NC(=O)/C=C/CN(C)C)cc5)C4)n3)c12	–	–	8	–
CN(C)CCCC(=O)Nc1ccc(C(=O)N2CC[C@H](Nc3nccc(-c4c(-c5ccccc5)nn5ccccc45)n3)C2)cc1	–	–	–	IC50 [16]: > 3000 nM; inhibition [19]: inactive
CN(C)C/C=C/C(=O)Nc1ccc(C(=O)N2CC[C@H](Nc3nccc(-c4c(-c5ccc(Cl)cc5)nn5ccccc45)n3)C2)cc1	62	7	9	–
CN(C)C/C=C/C(=O)Nc1ccc(C(=O)Nc2cccc(Nc3nccc(-c4c(-c5ccccc5)nn5ccccc45)n3)c2)cc1	724	8.3	–	inhibition [20]: Active; inhibition (Homo sapiens [21]): Active; inhibition [22]: Active; inhibition [23]: Active; inhibition [24]: Active; inhibition [25]: Active
CN(C)C/C=C/C(=O)Nc1ccc(C(=O)N2CC[C@H](Nc3nccc(-c4c(-c5cccc(Cl)c5)nn5ccccc45)n3)C2)cc1	74	4	19	–
CN(C)C/C=C/C(=O)Nc1ccc(C(=O)NC2CCCC(Nc3nccc(-c4c(-c5ccccc5)nn5ccccc45)n3)C2)cc1 (configuration not stated)	475	44	11	–
Cc1cc(NC(=O)c2cccc(NC(=O)/C=C/CN(C)C)c2)ccc1Nc1nccc(-c2cccnc2)n1	–	–	–	Activity (MM1.S [26]): inactive; Activity (MM1.S [27]): inactive; Activity (MM1.S [28]): inactive; Activity (ANBL-6 [29]): inactive; Activity (ANBL-6 [30]): inactive; Activity [31]: Active; Activity [32]: Active
